Calls of active or inactive are those of the source. The rule behind the calls is not given here.
What was measured:
[1] = target: T1, NACHT, LRR and PYD domains-containing protein 3 (Mus musculus, UniProt Q8R4B8); test: Inhibition of NLRP3 in mouse J774A.1 cells assessed as reduction in LPS-stimulated IL-1beta levels pre-incubated with LPS for 4.5 hrs followed by incubation for 30 mins in presence of ATP and measured after 30 mins by ELISA; format: cell-based
[2] = target: T1, NACHT, LRR and PYD domains-containing protein 3; test: Inhibition of NLRP3 in mouse BMDM assessed as reduction in LPS-stimulated IL-1beta levels pre-incubated with LPS for 4.5 hrs followed by incubation for 30 mins in presence of ATP and measured after 30 mins by ELISA; format: cell-based
Procedure, shortened: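 J774A.1 cells (DMEM, 10% FBS; 1 × 10⁵/well, plated 24 h) or bone marrow derived macrophages primed with E. coli 0111:B4 LPS (final 1 µg/mL) for 4.5 h. Compound and ATP (5 mM) then added together for 30 min. Supernatant IL-1β by mouse ELISA.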

Mus musculus [3] = test: In-vivo inhibition of NLRP3 inflammasome in C57BL/6 mouse assessed as reduction in LPS-induced IL-1beta levels at 0.5 mg/kg, ip pre-treated for 1 hr followed by LPS stimulation for 2.5 hrs by ELISA; format: functional, organism-based
Procedure, shortened: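 C57BL/6 mice dosed with compound or vehicle, then 1 h later given LPS 20 mg/kg i.p. (PBS control). Serum IL-1β measured by ELISA 2.5 h after LPS.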

Mus musculus [4] = test: Cardioprotective activity in 30 mins coronary artery ligated I/R AMI ICR mouse model assessed as reduction in troponin-1 levels at 30 mg/kg, po measured at 24 hrs post surgery by ELISA; format: functional, organism-based
Procedure, shortened: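 ICR mice (8-12 weeks) under pentobarbital anaesthesia, intubated; left thoracotomy, pericardiectomy, proximal left coronary artery ligated 30 min then released. Compound or matched vehicle (0.1mL), n=6 per group.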

Mus musculus [5] = test: Cardioprotective activity in 30 mins coronary artery ligated I/R AMI ICR mouse model assessed as reduction in infract size at 30 mg/kg, po measured at 24 hrs post surgery by TTC-staining based assay; format: functional, organism-based
Procedure, shortened: (§1)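 ICR mice (8-12 weeks) were anesthetized with pentobarbital (50-70 mg/kg) and intubated, then underwent left thoracotomy and pericardiectomy. The proximal left coronary artery was ligated for 30 min or 75 min and released. Compound or vehicle was given at 0.1 mL, with n=6 per group. At 24 h after ischemia, viable myocardium was stained with TTC to measure infarct size.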

Mus musculus [6] = test: Cardioprotective activity in 75 mins coronary artery ligated I/R AMI ICR mouse model assessed as reduction in infract size at 30 mg/kg, po measured at 24 hrs post surgery by TTC-staining based assay; format: functional, organism-based; procedure, shortened: as §1
Mus musculus [7] = test: (§2) Cognition enhancement activity in double APP/PS1 transgenic Alzheimer's disease C57BL/6 mouse model assessed as increase in time spent in goal quadran at 100 mg/kg, ip administered as single daily dose at 5 times per week for first 1 week followed by oral administration as single daily dose at 5 times per week for next 7 weeks by Morris water maze test relative to control; format: functional, organism-based
Procedure, shortened: (§3)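 APP/PS1 female transgenic mice (B6C3-Tg APPswe/PSEN1dE9) and matching WT females, randomized at 7 months (WT vehicle n=4, treated n=6; Tg vehicle n=5, treated n=7). Daily i.p. (10% DMSO with PEG-100) for 5 days, then oral (2% DMSO in corn oil) once daily weekdays for 7 weeks. Afterwards tested by novel object recognition (discrimination index) and Morris water maze (4-day fixed-platform latency trials, then probe trial).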

Mus musculus [8] = test: as §2, with “Effect on cognition” for “Cognition enhancement”, “wild type” for “double APP/PS1 transgenic Alzheimer's disease”, “mouse” for “mouse model”, “decrease” for “increase”; format: ADME, organism-based; settings: in vivo; procedure, shortened: as §3
Mus musculus [9] = test: as §2, with “discrimination index” for “increase in time spent in goal quadran”, “novel object recognition” for “Morris water maze”; format: functional; procedure, shortened: as §3
Mus musculus [10] = test: as §2, with “decrease” for “increase”, “latency to find” for “time spent in”, “platform” for “quadran”; format: functional, organism-based; procedure, shortened: as §3
[11] = target: NACHT, LRR and PYD domains-containing protein 3 (Mus musculus) (UniProt Q8R4B8); test: Ratio of IC50 for LPS/ATP-induced NLRP3-mediated IL1beta release in mouse J774A.1 cells to IC50 for LPS/ATP-induced NLRP3-mediated IL1beta release in mouse BMDM; format: cell-based
NACHT, LRR and PYD domains-containing protein 3 (Mus musculus), sequence (Q8R4B8 whole entry, the tested form may be a part): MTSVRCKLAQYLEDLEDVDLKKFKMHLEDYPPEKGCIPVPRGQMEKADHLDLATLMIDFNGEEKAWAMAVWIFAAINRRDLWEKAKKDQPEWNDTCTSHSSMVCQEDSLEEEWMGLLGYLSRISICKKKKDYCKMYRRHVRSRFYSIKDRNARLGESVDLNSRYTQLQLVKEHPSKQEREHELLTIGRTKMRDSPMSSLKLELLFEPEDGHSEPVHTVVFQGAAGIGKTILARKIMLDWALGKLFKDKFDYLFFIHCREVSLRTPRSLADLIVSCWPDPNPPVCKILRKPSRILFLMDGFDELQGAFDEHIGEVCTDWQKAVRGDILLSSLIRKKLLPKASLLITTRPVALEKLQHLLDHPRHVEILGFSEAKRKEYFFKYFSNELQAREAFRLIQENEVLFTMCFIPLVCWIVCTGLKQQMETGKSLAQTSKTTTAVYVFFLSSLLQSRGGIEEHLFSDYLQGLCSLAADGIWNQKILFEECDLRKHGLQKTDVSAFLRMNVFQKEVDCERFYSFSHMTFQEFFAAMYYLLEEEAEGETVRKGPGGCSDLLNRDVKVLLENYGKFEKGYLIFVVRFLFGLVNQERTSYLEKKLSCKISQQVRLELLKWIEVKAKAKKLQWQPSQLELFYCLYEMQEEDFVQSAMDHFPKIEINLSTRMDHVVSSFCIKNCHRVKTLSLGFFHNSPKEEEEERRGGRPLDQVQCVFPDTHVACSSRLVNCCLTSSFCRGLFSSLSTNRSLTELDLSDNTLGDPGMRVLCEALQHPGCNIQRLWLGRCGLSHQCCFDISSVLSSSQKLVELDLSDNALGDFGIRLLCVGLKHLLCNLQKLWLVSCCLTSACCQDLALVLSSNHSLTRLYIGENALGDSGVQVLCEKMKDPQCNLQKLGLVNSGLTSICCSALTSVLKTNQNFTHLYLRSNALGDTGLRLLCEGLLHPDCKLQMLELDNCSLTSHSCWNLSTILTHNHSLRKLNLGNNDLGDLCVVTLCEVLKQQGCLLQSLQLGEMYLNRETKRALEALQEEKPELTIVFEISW

T1 sequence (Q8R4B8 whole entry, the tested form may be a part): as above

For COc1ccc(Cl)cc1C(=O)NCCc1ccc(S(=O)(=O)NCc2ccccc2)cc1, the IC50 [1] was 1310 nM.

For CNS(=O)(=O)c1ccc(CCCCNC(=O)c2cc(Cl)ccc2OC)cc1, the IC50 [1] was 1740 nM.

For COc1ccc(Cl)cc1C(=O)NCCc1ccc(S(=O)(=O)NCc2ccc(O)cc2)cc1, the IC50 [1] was 630 nM.

For CNS(=O)(=O)c1ccc(CCNC(=O)c2cc(Cl)cc(OC)c2)cc1, the IC50 [1] was 5830 nM.

With COc1ccc(CNS(=O)(=O)c2ccc(CCNC(=O)c3cc(Cl)ccc3OC)cc2)cc1 the IC50 [2] was 360 nM, the inhibition (Mus musculus [3]) was “Active” and the IC50 [1] was 420 nM.

Molecule CCN(CC)S(=O)(=O)c1ccc(CCNC(=O)c2cc(Cl)ccc2OC)cc1 has an IC50 [1] of 2010 nM.

CCCNS(=O)(=O)c1ccc(CCNC(=O)c2cc(Cl)ccc2OC)cc1 showed an IC50 [1] of 1640 nM.

In the case of CCCN(CCC)S(=O)(=O)c1ccc(CCNC(=O)c2cc(Cl)ccc2OC)cc1, the IC50 [1] is reported as 1400 nM.

In the case of COc1ccc(Cl)cc1C(=O)NCCc1ccc(S(=O)(=O)N2CCCC2)cc1, the IC50 [1] is reported as 3530 nM.

CNS(=O)(=O)c1ccc(CCNC(=O)c2ccc(OC)c(Cl)c2)cc1 was tested, and the IC50 [1] was 32800 nM.

COc1ccc(Cl)cc1C(=O)NCCc1ccc(S(=O)(=O)NCc2ccc(Cl)cc2)cc1 gave an IC50 [1] of 1500 nM.

CNS(=O)(=O)c1ccc(CCNC(=O)c2cc(Cl)ccc2OC)cc1 was tested, and the Activity (Mus musculus [4]) was “Active”, the Activity (Mus musculus [5]) was “Active” and the Activity (Mus musculus [6]) was “Active”. For the same molecule, the Activity (Mus musculus [7]) was “Active”, the Activity (Mus musculus [8]) was “Non-Toxic” and the Activity (Mus musculus [9]) was <50%. For the same molecule, the Activity (Mus musculus [10]) was “Active”.

CNS(=O)(=O)c1ccc(CCNC(=O)c2ccccc2)cc1 was tested, and the IC50 [1] was 147000 nM.

COc1ccc(Cl)cc1C(=O)NCCc1ccc(S(=O)(=O)N2CCCCC2)cc1 was tested, and the IC50 [1] was 5010 nM.

Work on COc1ccc(Cl)cc1C(=O)NCCc1ccc(S(=O)(=O)NCCc2ccccc2)cc1 yielded an IC50 [1] of 810 nM.

CNS(=O)(=O)c1ccc(CCNC(=O)c2cccc(Cl)c2OC)cc1 was tested, and the IC50 [1] was 31800 nM.

For CNS(=O)(=O)c1ccc(CCNC(=O)c2cc(Cl)ccc2O)cc1, the IC50 [1] was 10500 nM.

CNS(=O)(=O)c1ccc(CCCNC(=O)c2cc(Cl)ccc2OC)cc1 showed an IC50 [1] of 2030 nM.

With COc1ccc(Cl)cc1C(=O)NCCc1ccc(S(=O)(=O)N2CCOCC2)cc1 the IC50 [1] was 3440 nM.

COc1ccc(Cl)cc1C(=O)NCCc1ccc(S(=O)(=O)N2CCNCC2)cc1 showed an IC50 [1] of 3400 nM.

COc1ccc(Cl)cc1C(=O)NCCc1ccc(S(=O)(=O)NCc2ccc(C(F)(F)F)cc2)cc1 showed an IC50 [1] of 1900 nM.

Molecule COc1ccc(Cl)cc1C(=O)NCCc1ccc(S(=O)(=O)Nc2ccccc2)cc1 has an IC50 [1] of 2080 nM.

With CNS(=O)(=O)c1ccc(CCNC(=O)c2c(Cl)cccc2OC)cc1 the IC50 [1] was 44400 nM.

With CNS(=O)(=O)c1ccc(CCNC(=O)c2ccc(Cl)cc2OC)cc1 the IC50 [1] was 18000 nM.

In the case of CNS(=O)(=O)c1ccc(CCNC(=O)c2ccccc2OC)cc1, the IC50 [1] is reported as 17100 nM.

CNS(=O)(=O)c1ccc(CCNC(=O)c2cccc(Cl)c2)cc1 gave an IC50 [1] of 13400 nM.

CCCCN(CCCC)S(=O)(=O)c1ccc(CCNC(=O)c2cc(Cl)ccc2OC)cc1 was tested, and the IC50 [2] was 120 nM, the inhibition (Mus musculus [3]) was “Active” and the Ratio IC50 [11] was 4. The IC50 [1] was 550 nM.

Work on CCCCNS(=O)(=O)c1ccc(CCNC(=O)c2cc(Cl)ccc2OC)cc1 yielded an IC50 [1] of 970 nM.

Work on COc1ccc(Cl)cc1C(=O)NCCc1ccc(S(=O)(=O)N2CCC2)cc1 yielded an IC50 [1] of 1660 nM.

— ChEMBL document CHEMBL4251750, “Structural Insights of Benzenesulfonamide Analogues as NLRP3 Inflammasome Inhibitors: Design, Synthesis, and Biological Characterization” (J Med Chem, 2018)
